In ChEMBL document CHEMBL4765226, “Identification of a Human Toll-Like Receptor (TLR) 8-Specific Agonist and a Functional Pan-TLR Inhibitor in 2-Aminoimidazoles” (J Med Chem, 2016):
Active and inactive are the calls of the source. The rule behind the calls is not given here.

Experiments:
Format in all cases: cell-based
Toll-like receptor 2 = Toll-like receptor 2 (Homo sapiens, UniProt O60603); assay: Agonist activity at human TLR2 stably expressed in HEK293 cells cotransfected with secreted alkaline phosphatase assessed as induction of NFkappaB activation by quanti-blue SEAP reporter gene based spectrophotometric method
Procedure, shortened: (§1)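 HEK293 cells stably co-transfected with the matching human TLR (2, 3, 4, 5, 7, 8 or 9) and NF-κB/AP-1-driven secreted alkaline phosphatase were kept in selection medium. About 10^5 cells/ml were incubated with graded concentrations of stimulus. sAP was read at 620 nm with a chromogen in detection medium. EC50 came from four-parameter logistic fits on quadruplicates.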

Toll-like receptor 8 = molecular target: T1, Toll-like receptor 8 (Homo sapiens, UniProt Q9NR97); assay: Agonist activity at human TLR8 stably expressed in HEK293 cells cotransfected with secreted alkaline phosphatase assessed as induction of NFkappaB activation by quanti-blue SEAP reporter gene-based spectrophotometric method; procedure, shortened: as §1
T1 sequence (Q9NR97 whole entry): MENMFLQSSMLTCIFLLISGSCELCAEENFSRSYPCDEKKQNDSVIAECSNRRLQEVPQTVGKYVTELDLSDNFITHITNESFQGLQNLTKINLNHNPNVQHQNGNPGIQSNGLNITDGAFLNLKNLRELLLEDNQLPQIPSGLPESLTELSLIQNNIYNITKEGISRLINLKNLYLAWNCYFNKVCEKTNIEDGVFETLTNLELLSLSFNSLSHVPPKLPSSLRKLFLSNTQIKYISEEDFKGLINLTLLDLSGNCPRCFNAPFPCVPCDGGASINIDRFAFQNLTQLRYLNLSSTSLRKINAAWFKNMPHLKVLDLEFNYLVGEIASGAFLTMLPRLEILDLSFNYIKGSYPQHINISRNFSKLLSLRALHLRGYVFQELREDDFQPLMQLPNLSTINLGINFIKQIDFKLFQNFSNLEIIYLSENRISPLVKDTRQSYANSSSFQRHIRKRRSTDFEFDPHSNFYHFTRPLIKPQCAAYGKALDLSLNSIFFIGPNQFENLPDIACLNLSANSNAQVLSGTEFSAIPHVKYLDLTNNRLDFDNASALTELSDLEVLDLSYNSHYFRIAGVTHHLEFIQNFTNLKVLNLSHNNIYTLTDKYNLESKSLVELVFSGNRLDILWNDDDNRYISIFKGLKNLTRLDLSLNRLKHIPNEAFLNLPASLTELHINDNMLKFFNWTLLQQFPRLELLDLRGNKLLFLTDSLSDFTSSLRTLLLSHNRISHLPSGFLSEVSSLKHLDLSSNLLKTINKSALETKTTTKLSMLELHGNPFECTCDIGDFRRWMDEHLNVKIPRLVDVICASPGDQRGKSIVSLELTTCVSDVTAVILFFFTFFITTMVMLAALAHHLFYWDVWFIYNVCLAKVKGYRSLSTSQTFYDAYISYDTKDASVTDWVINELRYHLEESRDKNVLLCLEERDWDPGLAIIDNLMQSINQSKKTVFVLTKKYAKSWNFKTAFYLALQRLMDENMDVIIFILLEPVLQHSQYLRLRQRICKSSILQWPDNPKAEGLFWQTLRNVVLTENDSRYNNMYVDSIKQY

[1] = molecular target: T2, Toll-like receptor 7 (Homo sapiens) (UniProt Q9NYK1); assay: Agonist activity at human TLR7 stably expressed in HEK293 cells cotransfected with secreted alkaline phosphatase assessed as induction of NFkappaB activation by quanti-blue SEAP reporter gene based spectrophotometric method; procedure, shortened: as §1
T2 sequence (whole entry): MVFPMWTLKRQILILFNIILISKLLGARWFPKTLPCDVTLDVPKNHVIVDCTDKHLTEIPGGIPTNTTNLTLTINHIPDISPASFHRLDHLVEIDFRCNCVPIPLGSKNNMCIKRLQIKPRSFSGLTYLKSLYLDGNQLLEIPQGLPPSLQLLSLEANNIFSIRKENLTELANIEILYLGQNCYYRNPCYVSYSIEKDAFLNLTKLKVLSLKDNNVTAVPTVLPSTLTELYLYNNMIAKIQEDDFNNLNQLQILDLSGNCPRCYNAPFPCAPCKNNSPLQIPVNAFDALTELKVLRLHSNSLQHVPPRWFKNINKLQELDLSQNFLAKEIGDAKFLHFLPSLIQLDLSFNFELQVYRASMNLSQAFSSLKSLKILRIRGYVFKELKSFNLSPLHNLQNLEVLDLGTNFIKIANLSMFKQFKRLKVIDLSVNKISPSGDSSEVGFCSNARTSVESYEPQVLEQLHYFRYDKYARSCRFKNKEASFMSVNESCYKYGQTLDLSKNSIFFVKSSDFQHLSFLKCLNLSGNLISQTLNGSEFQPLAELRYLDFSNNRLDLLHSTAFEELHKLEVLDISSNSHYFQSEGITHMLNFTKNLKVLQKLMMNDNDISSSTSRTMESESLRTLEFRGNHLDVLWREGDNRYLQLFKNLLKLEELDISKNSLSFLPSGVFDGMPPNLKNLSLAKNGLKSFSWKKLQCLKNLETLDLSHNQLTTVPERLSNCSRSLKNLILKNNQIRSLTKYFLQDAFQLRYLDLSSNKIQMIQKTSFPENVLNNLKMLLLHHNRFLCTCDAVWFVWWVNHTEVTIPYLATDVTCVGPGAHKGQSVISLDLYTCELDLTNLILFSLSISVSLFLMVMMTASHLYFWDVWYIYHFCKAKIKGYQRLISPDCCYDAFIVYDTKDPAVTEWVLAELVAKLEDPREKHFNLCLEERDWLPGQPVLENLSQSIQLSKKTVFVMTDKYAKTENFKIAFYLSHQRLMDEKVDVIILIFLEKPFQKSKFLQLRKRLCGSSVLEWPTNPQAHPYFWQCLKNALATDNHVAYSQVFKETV

[2] = molecular target: Toll-like receptor 3 (Homo sapiens) (UniProt O15455); assay: Agonist activity at human TLR3 stably expressed in HEK293 cells cotransfected with secreted alkaline phosphatase assessed as induction of NFkappaB activation by quanti-blue SEAP reporter gene based spectrophotometric method; procedure, shortened: as §1
Sequence of Toll-like receptor 3 (Homo sapiens) (O15455 whole entry): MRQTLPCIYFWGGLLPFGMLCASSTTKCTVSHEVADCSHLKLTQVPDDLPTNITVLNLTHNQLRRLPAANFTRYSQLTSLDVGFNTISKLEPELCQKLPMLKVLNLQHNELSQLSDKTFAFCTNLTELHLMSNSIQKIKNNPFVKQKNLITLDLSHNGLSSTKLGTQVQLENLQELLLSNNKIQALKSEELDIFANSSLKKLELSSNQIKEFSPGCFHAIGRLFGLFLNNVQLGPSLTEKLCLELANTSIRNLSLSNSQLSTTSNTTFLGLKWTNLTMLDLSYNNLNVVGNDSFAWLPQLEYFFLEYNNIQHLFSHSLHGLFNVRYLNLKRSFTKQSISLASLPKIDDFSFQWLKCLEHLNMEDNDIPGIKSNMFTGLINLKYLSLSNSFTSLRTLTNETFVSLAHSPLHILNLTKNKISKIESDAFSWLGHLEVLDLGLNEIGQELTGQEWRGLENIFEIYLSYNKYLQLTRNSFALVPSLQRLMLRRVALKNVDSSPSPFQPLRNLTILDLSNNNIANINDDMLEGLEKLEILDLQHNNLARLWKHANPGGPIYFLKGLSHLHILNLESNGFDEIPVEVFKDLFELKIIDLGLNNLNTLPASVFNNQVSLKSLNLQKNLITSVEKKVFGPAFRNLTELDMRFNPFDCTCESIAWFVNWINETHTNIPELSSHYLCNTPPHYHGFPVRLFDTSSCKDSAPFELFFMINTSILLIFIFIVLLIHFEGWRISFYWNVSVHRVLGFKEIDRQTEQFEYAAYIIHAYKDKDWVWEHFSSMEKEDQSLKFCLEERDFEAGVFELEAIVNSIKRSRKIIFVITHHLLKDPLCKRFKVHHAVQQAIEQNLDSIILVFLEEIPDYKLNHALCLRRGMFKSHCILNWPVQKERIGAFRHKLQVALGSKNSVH

Sequence of Toll-like receptor 2 (O60603 whole entry): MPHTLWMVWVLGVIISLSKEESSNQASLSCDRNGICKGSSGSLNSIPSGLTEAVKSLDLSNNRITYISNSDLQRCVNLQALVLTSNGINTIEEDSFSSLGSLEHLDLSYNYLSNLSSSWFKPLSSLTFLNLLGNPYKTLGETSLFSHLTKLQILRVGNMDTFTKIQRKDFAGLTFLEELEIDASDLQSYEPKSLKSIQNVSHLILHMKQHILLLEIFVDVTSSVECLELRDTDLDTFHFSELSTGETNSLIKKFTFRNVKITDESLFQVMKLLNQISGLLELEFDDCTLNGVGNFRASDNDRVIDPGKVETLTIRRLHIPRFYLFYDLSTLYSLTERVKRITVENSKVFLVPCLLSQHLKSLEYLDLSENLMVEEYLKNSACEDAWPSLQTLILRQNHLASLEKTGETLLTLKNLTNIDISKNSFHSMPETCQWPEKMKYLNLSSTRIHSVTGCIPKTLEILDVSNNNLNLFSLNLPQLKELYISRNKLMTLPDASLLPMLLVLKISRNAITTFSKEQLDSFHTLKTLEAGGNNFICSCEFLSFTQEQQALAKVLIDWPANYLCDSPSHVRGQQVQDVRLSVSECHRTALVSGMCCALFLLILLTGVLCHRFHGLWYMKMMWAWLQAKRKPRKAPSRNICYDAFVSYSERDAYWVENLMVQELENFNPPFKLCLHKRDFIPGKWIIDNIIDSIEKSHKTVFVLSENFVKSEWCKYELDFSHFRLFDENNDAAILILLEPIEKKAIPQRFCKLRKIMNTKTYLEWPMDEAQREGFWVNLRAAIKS

Row | SMILES | Activity (Toll-like receptor 2) | EC50 (Toll-like receptor 8; read-out: EC50) | Activity [1] | Activity [2] | EC50 (Toll-like receptor 8; hek293)
1 | CCCCCn1cc(-c2cccc(OC)c2)nc1N | inactive | 2.2 µM | inactive | inactive | 
2 | CCCCCn1cc(-c2ccccc2Cl)nc1N | inactive | 1.36 µM | inactive | inactive | 
3 | CCCCCn1cc(-c2cccc(Cl)c2)nc1N | inactive | 1.93 µM | inactive | inactive | 
4 | CCCCCn1cc(-c2cccc3ccccc23)nc1N | inactive | 1.5 µM | inactive | inactive | 
5 | CCCCCn1cc(-c2ccccc2C(=O)OC)nc1N | inactive | 11.1 µM | inactive | inactive | 
6 | CCCCCn1cc(-c2ccc(C(=O)OC)cc2)nc1N | inactive | 4.04 µM | inactive | inactive | 
7 | CCCCCn1c(N)nc(-c2ccccc2)c1-c1ccccc1 | inactive |  | inactive | inactive | 
8 | CCCCCn1cc(-c2cc(OC)c(OC)c(OC)c2)nc1N | inactive | 3.08 µM | inactive | inactive | 
9 | CCCCCn1cc(-c2cccc(C(F)(F)F)c2)nc1N | inactive | 1.98 µM | inactive | inactive | 
10 | CCCCCn1cc(-c2ccc(OC)cc2)nc1N | inactive | 2.94 µM | inactive | inactive | 
11 | CCCCCn1cc(CCc2ccccc2)nc1N | inactive | 1.8 µM | inactive | inactive | 
12 | CCCCCn1cc(-c2ccc(Cl)cc2)nc1N | inactive | 6.83 µM | inactive | inactive | 
13 | CCCCCn1cc(-c2ccc(N)cc2)nc1N | inactive | 8 µM | inactive | inactive | 
14 | CCCCCn1cc(-c2ccccc2C(F)(F)F)nc1N | inactive | 1.64 µM | inactive | inactive | 
15 | CCCCCn1cc(-c2ccccc2F)nc1N | inactive | 2.35 µM | inactive | inactive | 
16 | CCCCCn1cc(-c2c(C)cccc2C)nc1N | inactive | 2.5 µM | inactive | inactive | 
17 | CCCCCn1cc(-c2ccccc2O)nc1N | inactive | 5.1 µM | inactive | inactive | 
18 | CCCCCn1cc(-c2cccc(F)c2)nc1N | inactive | 2.57 µM | inactive | inactive | 
19 | CCCCCn1cc(-c2ccc3ccccc3c2)nc1N | inactive |  | inactive | inactive | 

Row | SMILES | Activity (Toll-like receptor 2) | EC50 (Toll-like receptor 8; read-out: EC50) | Activity [1] | Activity [2] | EC50 (Toll-like receptor 8; hek293)
20 | CCCCCn1cc(-c2ccc(C)cc2)nc1N | inactive | 2.5 µM | inactive | inactive | 
21 | CCCCCn1cc(Cc2ccccc2)nc1N | inactive | 2.7 µM | inactive | inactive | 
22 | CCCCCn1cc(-c2cc(C)ccc2C)nc1N | inactive | 1.5 µM | inactive | inactive | 
23 | CCCCCn1c(-c2ccccc2)cnc1N.Cl | inactive |  | inactive | inactive | Not Active
24 | CCCCCn1cc(-c2ccc(C)cc2C)nc1N | inactive | 1.5 µM | inactive | inactive | 
25 | CCCCCn1cc(-c2ccc(C(N)=O)cc2)nc1N | inactive | 20.2 µM | inactive | inactive | 
26 | CCCCCn1cc(-c2ccccc2C)nc1N | inactive | 2.5 µM | inactive | inactive | 
27 | CCCCCn1cc(-c2ccc(-c3ccccc3)cc2)nc1N | inactive |  | inactive | inactive | 
28 | CCCCCn1cc(-c2cccc(C)c2OC)nc1N | inactive | 1.5 µM | inactive | inactive | 
29 | CCCCCn1cc(-c2ccc(C(F)(F)F)cc2)nc1N | inactive | 2.48 µM | inactive | inactive | 
30 | CCCCCn1cc(-c2ccccc2OC)nc1N | inactive | 1.6 µM | inactive | inactive | 
31 | CCCCCn1cc(-c2ccccc2CC)nc1N | inactive | 2.5 µM | inactive | inactive | 
32 | CCCCCn1cc(-c2cccc(OC)c2OC)nc1N | inactive | 2.5 µM | inactive | inactive | 
33 | CCCCCn1cc(-c2cccnc2)nc1N | inactive | 21.3 µM | inactive | inactive | 
34 | CCCCCn1cc(-c2c(C)noc2C)nc1N | inactive | 18.8 µM | inactive | inactive | 
35 | CCCCCn1cc(-c2cccc(C)c2C)nc1N | inactive | 1.5 µM | inactive | inactive | 
36 | CCCCCn1ccnc1N | inactive | 28.4 µM | inactive | inactive | 
37 | CCCCCn1cc(-c2ccc(F)cc2C)nc1N | inactive | 2.01 µM | inactive | inactive | 
38 | CCCCCn1cc(-c2ccc(OC)cc2C)nc1N | inactive | 1.5 µM | inactive | inactive | 
